# Source: ChEMBL document CHEMBL1806397, “6-Aryl-3-pyrrolidinylpyridines as mGlu5 receptor negative allosteric modulators” (Bioorg Med Chem Lett, 2011)
# System: Liver microsomes
# Assay: Intrinsic clearance in human liver microsomes at 1 uM after 0.25 to 60 mins by LC-MS/MS analysis
# Assay type: ADME, Microsome
# Conditions: not given
# Procedure, shortened: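 Compound at 1 µM incubated at 37 °C with pooled human liver microsomes (0.5 mg/mL) in 0.1 M potassium phosphate pH 7.4 with an NADPH-regenerating system. Aliquots taken at 0.25, 5, 15, 30 and 60 min and quenched in acetonitrile. CLint calculated from T1/2, scaled by liver and microsomal protein factors.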
row,CL,Compound
1,1.6 L/min,O=C(c1cncs1)N1CCCC1c1ccc(-c2cccc(Cl)c2)nc1 (stereo unspecified)
2,35 L/min,Cc1cc(-c2cccc(Cl)c2)ncc1C1CCCN1C(=O)c1cncs1 (stereo unspecified)
3,3.3 L/min,Cc1cc(-c2cccc(Cl)c2)ncc1C1CCCN1C(=O)c1cnccn1 (stereo unspecified)
4,5.3 L/min,Cc1cc(-c2cccc(Cl)c2)ncc1C1CCCN1C(=O)c1ccncn1 (stereo unspecified)
5,1.7 L/min,COc1cc(-c2cccc(Cl)c2)ncc1C1CCCN1C(=O)c1cncs1 (stereo unspecified)
6,7.1 L/min,Cc1cc(-c2cccc(Cl)c2)ncc1C1CC(F)CN1C(=O)c1cncs1 (stereo unspecified)
7,5.2 L/min,Cc1cc(-c2cccc(Cl)c2)ncc1C1CCCN1C(=O)c1nccs1 (racemic)

# Second part, the molecule before the results:
row,Compound,CL
1,Cc1cc(-c2cccc(Cl)c2)ncc1C1CC(F)CN1C(=O)c1cnccn1 (stereo unspecified),2.6 L/min
2,O=C(c1cccs1)N1CCCC1c1ccc(-c2cccc(Cl)c2)nc1 (stereo unspecified),3 L/min
3,O=C(c1nccs1)N1CCCC1c1ccc(-c2cccc(Cl)c2)nc1 (stereo unspecified),3.8 L/min
4,O=C(c1cnccn1)N1CCCC1c1ccc(-c2cccc(Cl)c2)nc1 (stereo unspecified),3.3 L/min
5,Cc1cc(C(=O)N2CCCC2c2cnc(-c3cccc(Cl)c3)cc2C)no1 (stereo unspecified),38 L/min
6,Cc1cc(-c2cccc(Cl)c2)ncc1C1CCCN1C(=O)C1CCC1 (stereo unspecified),5.3 L/min
7,Cc1cc(-c2cccc(Cl)c2)ncc1C1CC(O)CN1C(=O)c1nccs1 (stereo unspecified),0.9 L/min
8,Cc1cc(-c2cccc(Cl)c2)ncc1C1CC(O)CN1C(=O)c1cnccn1 (stereo unspecified),1.6 L/min

# System: not listed separately
# Assay: Distribution coefficient, log D of the compound at pH 7.4
# Assay type: physicochemical
# Conditions: octanol/water
row,Compound,logD
1,Cc1cc(-c2cccc(Cl)c2)ncc1[C@H]1CCCN1C(=O)c1nccs1,4.3

# System: not listed separately
# Assay: Drug level in Sprague-Dawley rat brain at 10 mg/kg, po after 1 hr
# Assay type: ADME, organism-based
# Design: dose 10 mg/kg, route oral
# Conditions: read-out: Drug uptake
row,Compound,concentration at 1 h
1,Cc1cc(-c2cccc(Cl)c2)ncc1[C@H]1CCCN1C(=O)c1nccs1,133 nM

# System: not listed separately
# Assay: Drug level in Sprague-Dawley rat plasma at 10 mg/kg, po after 1 hr
# Assay type: ADME, organism-based
# Design: dose 10 mg/kg, route oral
# Conditions: not given
row,Compound,concentration at 1 h
1,Cc1cc(-c2cccc(Cl)c2)ncc1[C@H]1CCCN1C(=O)c1nccs1,162 nM

# System: not listed separately
# Assay: Dissociation constant, pKa of the compound
# Assay type: physicochemical
# Conditions: not given
row,pKa,Compound
1,3.6,O=C(c1cncs1)N1CCCC1c1ccc(-c2cccc(Cl)c2)nc1 (stereo unspecified)
2,4.2,Cc1cc(-c2cccc(Cl)c2)ncc1C1CCCN1C(=O)c1cncs1 (stereo unspecified)
3,4.1,Cc1cc(-c2cccc(Cl)c2)ncc1C1CCCN1C(=O)c1cnccn1 (stereo unspecified)
4,5,COc1cc(-c2cccc(Cl)c2)ncc1C1CCCN1C(=O)c1cncs1 (stereo unspecified)

# Continued, molecule first:
row,Compound,pKa
1,O=C(c1cccs1)N1CCCC1c1ccc(-c2cccc(Cl)c2)nc1 (stereo unspecified),3.6
2,Cc1cc(C(=O)N2CCCC2c2ccc(-c3cccc(Cl)c3)nc2)no1 (stereo unspecified),3.5
3,O=C(c1cnccn1)N1CCCC1c1ccc(-c2cccc(Cl)c2)nc1 (stereo unspecified),3.4
4,Cc1cc(C(=O)N2CCCC2c2cnc(-c3cccc(Cl)c3)cc2C)no1 (stereo unspecified),4.2
5,O=C(C1CCC1)N1CCCC1c1cnc(-c2cccc(Cl)c2)cc1O (stereo unspecified),2.8

# System: Plasma
# Assay: Free drug level in Sprague-Dawley rat plasma at 10 mg/kg, po after 1 hr
# Assay type: ADME, organism-based
# Design: dose 10 mg/kg, route oral
# Conditions: in vivo
row,Compound,Cp(f)
1,Cc1cc(-c2cccc(Cl)c2)ncc1[C@H]1CCCN1C(=O)c1nccs1,1 nM

# System: not listed separately
# Assay: Apparent permeability of the compound at pH 7.4 by PAMPA method
# Assay type: ADME
# Conditions: not given
# Procedure, shortened: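 Passive membrane permeability estimated by PAMPA; apparent permeability (P_APP) reported in cm/s.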
row,Compound,Papp
1,Cc1cc(-c2cccc(Cl)c2)ncc1[C@H]1CCCN1C(=O)c1nccs1,15 ×10⁻⁶ cm/s

# System: not listed separately
# Assay: Drug level in Sprague-Dawley rat cerebrospinal fluid at 10 mg/kg, po after 1 hr
# Assay type: ADME, organism-based
# Design: dose 10 mg/kg, route oral
# Conditions: read-out: Drug uptake
row,Compound,concentration at 1 h
1,Cc1cc(-c2cccc(Cl)c2)ncc1[C@H]1CCCN1C(=O)c1nccs1,3 nM

# System: not listed separately
# Assay: Ratio of drug level in brain to plasma in Sprague-Dawley rat at 10 mg/kg, po after 1 hr
# Assay type: ADME, organism-based
# Design: dose 10 mg/kg, route oral
# Conditions: read-out: BPR
row,Compound,Kp at 1 h
1,Cc1cc(-c2cccc(Cl)c2)ncc1[C@H]1CCCN1C(=O)c1nccs1,0.8
